The values that follow come from ChEMBL document CHEMBL1137629, “Antiproliferative effect of dihydroxyacetone on Trypanosoma brucei bloodstream forms: cell cycle progression, subcellular alterations, and cell death” (Antimicrob Agents Chemother, 2007).

Active and inactive are the calls of the source. No cut-off for these calls is given here.

In assay [1] the test system is Trypanosoma brucei. The experiment in a line: Trypanocidal activity against Trypanosoma brucei bloodstream form assessed as induction of autophagy at 5 uM after 24 hrs by transmission electron microscopy. It counts as functional, organism-based. In outline:
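Autophagy positive control. Bloodstream forms treated with 5 μM rapamycin (from a 50 mM ethanol stock), processed by glutaraldehyde/osmium fixation, uranyl acetate staining, resin embedding and sectioning for transmission electron microscopy.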

Assay [2] deals with Trypanosoma brucei. Briefly: Induction of apoptosis-like programmed cell death in Trypanosoma brucei bloodstream form assessed as loss of mitochondrial-membrane potential at 100 nM after 24 hrs by TMRE staining. It counts as functional. In outline: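 T. brucei MITat 1.2 (EATRO 427) bloodstream forms were grown axenically at 37°C, 5% CO₂ and exposed to DHA for 24 h. Cells at 10⁶/ml were stained with 25 nM TMRE in culture medium for 30 min at 37°C and read at once by flow cytometry. Depolarization control: valinomycin 100 nM. Lower fluorescence signifies lost membrane potential.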

Regarding `CO[C@H]1C[C@@H]2CC[C@@H](C)[C@@](O)(O2)C(=O)C(=O)N2CCCC[C@H]2C(=O)O[C@H]([C@H](C)C[C@@H]2CC[C@@H](O)[C@H](OC)C2)CC(=O)[C@H](C)/C=C(\C)[C@@H](O)[C@@H](OC)C(=O)[C@H](C)C[C@H](C)/C=C/C=C/C=C/1C`, in the assay with Trypanosoma brucei [1], the result was Active.

Turning to `CC(C)[C@@H]1NC(=O)[C@H](C)OC(=O)[C@@H](C(C)C)NC(=O)[C@@H](C(C)C)OC(=O)[C@H](C(C)C)NC(=O)[C@H](C)OC(=O)[C@@H](C(C)C)NC(=O)[C@@H](C(C)C)OC(=O)[C@H](C(C)C)NC(=O)[C@H](C)OC(=O)[C@@H](C(C)C)NC(=O)[C@@H](C(C)C)OC1=O` [VALINOMYCIN], the Activity in the assay with Trypanosoma brucei [2] is 97.3%.
